In brackets after ≈: the same amount, converted by molar mass.
Key:
Type in all cases: functional
Candida albicans = assay: Antifungal activity against Candida albicans ATCC Y0109 after 24 hrs by micro-broth dilution method; details: ATCC Y0109, 24 h
Method in brief: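 Micro-broth dilution per NCCLS M27-A2 on the quality-control standard strain ATCC Y0109, included in each assay. Compounds were dissolved in DMSO, serially diluted in growth medium, inoculated and incubated at 35 °C, with growth read at 24 h. MIC80 is the first well showing roughly 80% growth reduction versus the drug-free well.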

Candida parapsilosis = assay: Antifungal activity against Candida parapsilosis ATCC 0306392 by micro-broth dilution method; details: Lodderomyces parapsilosis
Method in brief: (§1)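 Micro-broth dilution per NCCLS M27-A2. The C. parapsilosis strain is the ATCC 0306392 quality-control standard tested in each assay; the C. tropicalis strain is a clinical isolate. Compounds were in DMSO, serially diluted in growth medium, inoculated and incubated at 35 °C. MIC80 is the first well with about 80% growth reduction relative to the drug-free well.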

Candida tropicalis = assay: Antifungal activity against Candida tropicalis by micro-broth dilution method; method in brief: as §1
Cryptococcus neoformans = assay: Antifungal activity against Cryptococcus neoformans ATCC BLS108 after 72 hrs by micro-broth dilution method; details: ATCC BLS108, 72 h
Method in brief: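 NCCLS M27-A2 microdilution on the ATCC BLS108 quality-control strain, tested in every assay. Compounds were taken up in DMSO, serially diluted in growth medium, inoculated and incubated at 35 °C. Growth was scored at 72 h. MIC80 is the first well with about 80% lower growth than the drug-free control well.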

Aspergillus fumigatus = assay: Antifungal activity against Aspergillus fumigatus after 7 days by micro-broth dilution method; details: 168 h
Method in brief: (§2)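 Broth microdilution following the NCCLS yeast reference method (M27-A2), run on clinical isolates of filamentous fungi. Compounds were dissolved in DMSO, serially diluted in growth medium, inoculated and incubated at 35 °C. Growth was read at 7 days. MIC80 is the first well with about 80% less growth than the drug-free well.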

Trichophyton rubrum = assay: Antifungal activity against Trichophyton rubrum after 7 days by micro-broth dilution method; details: 168 h; method in brief: as §2
[1] = Antifungal activity against Fonsecaea compacta by micro-broth dilution method; method in brief: as §2
Nannizzia gypsea = assay: Antifungal activity against Microsporum gypseum after 7 days by micro-broth dilution method; details: 168 h; method in brief: as §2

| MIC80 (Candida albicans) [µg/mL] | MIC80 (Candida parapsilosis) [µg/mL] | MIC80 (Candida tropicalis) [µg/mL] | MIC80 (Cryptococcus neoformans) [µg/mL] | MIC80 (Aspergillus fumigatus) [µg/mL] | MIC80 (Trichophyton rubrum) [µg/mL] | MIC80 [1] [µg/mL] | MIC80 (Nannizzia gypsea) [µg/mL] | Compound |
| --- | --- | --- | --- | --- | --- | --- | --- | --- |
| 64 (≈ 117 µM) | 0.0039 (≈ 0.00716 µM) | 0.0039 (≈ 0.00716 µM) | 0.0156 (≈ 0.0286 µM) | 1 (≈ 1.84 µM) | 0.0039 (≈ 0.00716 µM) | 0.0156 (≈ 0.0286 µM) | 0.0039 (≈ 0.00716 µM) | O=C(Nc1ccc(N2CCN(CC(O)(Cn3cncn3)c3ccc(F)cc3F)CC2)c(F)c1)C(F)(F)Cl (racemic) |
| 0.0156 (≈ 0.0295 µM) | 0.0039 (≈ 0.00738 µM) | 0.0039 (≈ 0.00738 µM) | 0.0625 (≈ 0.118 µM) | 1 (≈ 1.89 µM) | 0.0156 (≈ 0.0295 µM) | 0.25 (≈ 0.473 µM) | > 64 | O=C(Nc1ccc(N2CCN(CC(O)(Cn3cncn3)c3ccc(F)cc3F)CC2)c(F)c1)C(F)(F)F (racemic) |
| 0.0039 (≈ 0.00794 µM) | 0.0156 (≈ 0.0318 µM) | 0.0156 (≈ 0.0318 µM) | 0.25 (≈ 0.509 µM) | 4 (≈ 8.15 µM) | 0.0625 (≈ 0.127 µM) | 0.0625 (≈ 0.127 µM) | 0.0625 (≈ 0.127 µM) | O=C(CCl)Nc1ccc(N2CCN(CC(O)(Cn3cncn3)c3ccc(F)cc3F)CC2)cc1 (racemic) |
| 0.00097 (≈ 0.00184 µM) | 0.0039 (≈ 0.0074 µM) | 0.0039 (≈ 0.0074 µM) | 0.0625 (≈ 0.119 µM) | 1 (≈ 1.9 µM) | 0.0156 (≈ 0.0296 µM) | 0.0625 (≈ 0.119 µM) | 0.0039 (≈ 0.0074 µM) | O=C(Nc1ccc(N2CCN(CC(O)(Cn3cncn3)c3ccc(F)cc3F)CC2)cc1)C(F)(F)Cl (racemic) |
| 0.00097 (≈ 0.0019 µM) | 0.0039 (≈ 0.00764 µM) | 0.00097 (≈ 0.0019 µM) | 0.0156 (≈ 0.0306 µM) | 1 (≈ 1.96 µM) | 0.0156 (≈ 0.0306 µM) | 0.0156 (≈ 0.0306 µM) | 0.0039 (≈ 0.00764 µM) | O=C(Nc1ccc(N2CCN(CC(O)(Cn3cncn3)c3ccc(F)cc3F)CC2)cc1)C(F)(F)F (racemic) |
| 0.0156 (≈ 0.0332 µM) | 0.0156 (≈ 0.0332 µM) | 0.0156 (≈ 0.0332 µM) | 1 (≈ 2.13 µM) | 4 (≈ 8.5 µM) | 0.0625 (≈ 0.133 µM) | 0.25 (≈ 0.531 µM) | 0.25 (≈ 0.531 µM) | CCC(=O)Nc1ccc(N2CCN(CC(O)(Cn3cncn3)c3ccc(F)cc3F)CC2)cc1 (racemic) |
| 0.00097 (≈ 0.002 µM) | 0.0156 (≈ 0.0322 µM) | 0.0625 (≈ 0.129 µM) | 0.25 (≈ 0.516 µM) | 4 (≈ 8.26 µM) | 0.0625 (≈ 0.129 µM) | 0.25 (≈ 0.516 µM) | 0.0625 (≈ 0.129 µM) | CCCC(=O)Nc1ccc(N2CCN(CC(O)(Cn3cncn3)c3ccc(F)cc3F)CC2)cc1 (racemic) |
| 0.0039 (≈ 0.00805 µM) | 0.0156 (≈ 0.0322 µM) | 0.0156 (≈ 0.0322 µM) | 1 (≈ 2.06 µM) | 4 (≈ 8.26 µM) | 0.25 (≈ 0.516 µM) | 0.25 (≈ 0.516 µM) | 0.0625 (≈ 0.129 µM) | CC(C)C(=O)Nc1ccc(N2CCN(CC(O)(Cn3cncn3)c3ccc(F)cc3F)CC2)cc1 (racemic) |
| 0.0156 (≈ 0.0313 µM) | 0.0625 (≈ 0.125 µM) | 0.0625 (≈ 0.125 µM) | 0.25 (≈ 0.501 µM) | 1 (≈ 2.01 µM) | 0.0625 (≈ 0.125 µM) | 0.25 (≈ 0.501 µM) | 0.25 (≈ 0.501 µM) | CCCCC(=O)Nc1ccc(N2CCN(CC(O)(Cn3cncn3)c3ccc(F)cc3F)CC2)cc1 (racemic) |
| 0.0156 (≈ 0.0304 µM) | 0.25 (≈ 0.488 µM) | 0.25 (≈ 0.488 µM) | 1 (≈ 1.95 µM) | > 64 | 0.0625 (≈ 0.122 µM) | 1 (≈ 1.95 µM) | 0.0625 (≈ 0.122 µM) | CCCCCC(=O)Nc1ccc(N2CCN(CC(O)(Cn3cncn3)c3ccc(F)cc3F)CC2)cc1 (racemic) |
| 0.0156 (≈ 0.0313 µM) | 0.0156 (≈ 0.0313 µM) | 0.0156 (≈ 0.0313 µM) | 0.25 (≈ 0.501 µM) | 16 (≈ 32.1 µM) | 0.0039 (≈ 0.00782 µM) | 1 (≈ 2.01 µM) | 0.0156 (≈ 0.0313 µM) | CC(C)(C)C(=O)Nc1ccc(N2CCN(CC(O)(Cn3cncn3)c3ccc(F)cc3F)CC2)cc1 (racemic) |
| 0.00097 (≈ 0.00184 µM) | 0.0156 (≈ 0.0296 µM) | 0.0156 (≈ 0.0296 µM) | 0.0625 (≈ 0.119 µM) | > 64 | 0.0039 (≈ 0.00741 µM) | 0.0625 (≈ 0.119 µM) | 0.0039 (≈ 0.00741 µM) | CCCCCCC(=O)Nc1ccc(N2CCN(CC(O)(Cn3cncn3)c3ccc(F)cc3F)CC2)cc1 (racemic) |
| 0.0156 (≈ 0.0289 µM) | 0.0625 (≈ 0.116 µM) | 0.0625 (≈ 0.116 µM) | 0.0625 (≈ 0.116 µM) | 1 (≈ 1.85 µM) | 0.0625 (≈ 0.116 µM) | 1 (≈ 1.85 µM) | 0.0156 (≈ 0.0289 µM) | CCCCCCCC(=O)Nc1ccc(N2CCN(CC(O)(Cn3cncn3)c3ccc(F)cc3F)CC2)cc1 (racemic) |
| 0.0156 (≈ 0.0274 µM) | 1 (≈ 1.76 µM) | 0.25 (≈ 0.44 µM) | 0.0625 (≈ 0.11 µM) | 1 (≈ 1.76 µM) | 0.0625 (≈ 0.11 µM) | 1 (≈ 1.76 µM) | 0.0156 (≈ 0.0274 µM) | CCCCCCCCCC(=O)Nc1ccc(N2CCN(CC(O)(Cn3cncn3)c3ccc(F)cc3F)CC2)cc1 (racemic) |
| 0.0625 (≈ 0.105 µM) | 0.25 (≈ 0.419 µM) | 1 (≈ 1.68 µM) | 0.0625 (≈ 0.105 µM) | 1 (≈ 1.68 µM) | 0.0625 (≈ 0.105 µM) | 0.25 (≈ 0.419 µM) | 0.0156 (≈ 0.0261 µM) | CCCCCCCCCCCC(=O)Nc1ccc(N2CCN(CC(O)(Cn3cncn3)c3ccc(F)cc3F)CC2)cc1 (racemic) |
| 0.25 (≈ 0.383 µM) | 1 (≈ 1.53 µM) | 1 (≈ 1.53 µM) | 16 (≈ 24.5 µM) | > 64 | 0.25 (≈ 0.383 µM) | 4 (≈ 6.13 µM) | 0.25 (≈ 0.383 µM) | CCCCCCCCCCCCCCCC(=O)Nc1ccc(N2CCN(CC(O)(Cn3cncn3)c3ccc(F)cc3F)CC2)cc1 (racemic) |
| 0.0625 (≈ 0.132 µM) | 0.0625 (≈ 0.132 µM) | 0.0625 (≈ 0.132 µM) | 1 (≈ 2.11 µM) | 4 (≈ 8.43 µM) | 0.25 (≈ 0.527 µM) | 0.25 (≈ 0.527 µM) | 1 (≈ 2.11 µM) | CC(=O)Nc1ccc(N2CCN(CC(O)(Cn3cncn3)c3ccc(F)cc3F)CC2)c(F)c1 (racemic) |
| 0.0039 (≈ 0.00766 µM) | 0.0156 (≈ 0.0307 µM) | 0.0156 (≈ 0.0307 µM) | 0.0625 (≈ 0.123 µM) | 1 (≈ 1.96 µM) | 0.0625 (≈ 0.123 µM) | 0.0625 (≈ 0.123 µM) | 0.0156 (≈ 0.0307 µM) | O=C(CCl)Nc1ccc(N2CCN(CC(O)(Cn3cncn3)c3ccc(F)cc3F)CC2)c(F)c1 (racemic) |
